Assay results as given in paper PMC9906001 (Pulmonary Circulation, 2023).
Where “and” joins values, the source holds several entries; their conditions need not be identical. Equal values may be shown once. Read-outs that look alike come from different tables or passages of the source.

Key:
[1] = system: Japanese patients with pulmonary arterial hypertension; experiment: Hemodynamic measurements by right heart catheterization; assay type: in vivo, human
Method in brief: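 RHC at baseline and Week 12, pre-inhalation and 15 and 30 min after inhaling test compound (6 µg/breath, starting 3 breaths four times daily). CO by thermodilution or indirect Fick per site, with the same method per patient. PVR = (mPAP−PAWP)/CO; PVRI = (mPAP−PAWP)/cardiac index (CO/BSA). Lower of 15/30-min PVRI taken as Week-12 "best". Significance: 95% CI of mean change excluding 0.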

[2] = system: Japanese patients with pulmonary arterial hypertension; experiment: 6-minute walking distance and Borg Dyspnea Score; assay type: in vivo, human
Method in brief: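 Single-arm, open-label study: test compound nebulised at 6 µg/breath from a 0.6 mg/mL solution, started at 3 breaths (18 µg)/session four times daily. Peak 6MWD taken 10–60 min after inhalation, trough 6MWD at least 4 h post-inhalation. Borg score was a secondary endpoint. Change from baseline; significance taken as a two-sided 95% CI excluding 0.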

[3] = system: Japanese patients with pulmonary arterial hypertension; experiment: WHO functional class; assay type: in vivo, human
Method in brief: (§1)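 Multicentre, non-randomised, single-arm study: 12-week main period plus 40-week extension. Nebulised test compound given as 0.6 mg/mL at 6 µg/breath, starting 3 breaths (18 µg)/session four times daily. Patients 18–75 y with PAH; stable background ERA/PDE5 inhibitor/sGC stimulator allowed; no other prostacyclin-pathway drugs. Secondary endpoints reported as change from baseline.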

[4] = system: Japanese patients with pulmonary arterial hypertension; experiment: NT-proBNP levels; assay type: in vivo, human
Method in brief: as §1

[5] = system: Japanese patients with pulmonary arterial hypertension; experiment: Quality of life, Minnesota Living with Heart Failure questionnaire; assay type: in vivo, human
Method in brief: as §1

[6] = system: Japanese patients with pulmonary arterial hypertension; experiment: Time to clinical worsening; assay type: in vivo, human
Method in brief: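 Clinical worsening was defined as death, transplantation, hospitalisation for worsening PAH, or start of additional PAH-specific therapy. Followed during the 12-week main and 40-week long-term periods of open-label nebulised test compound (6 µg/breath, starting 3 breaths/session four times daily), in addition to background ERA and/or PDE5 inhibitor/sGC stimulator.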

[7] = system: Japanese patients with pulmonary arterial hypertension; experiment: Safety: adverse events and safety parameters over 52 weeks; assay type: in vivo, human
Method in brief: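 Over the 52 weeks of nebulised test compound (6 µg/breath, starting 3 breaths four times daily), AEs were coded by MedDRA v24.0 preferred term. Monitoring covered clinical laboratory tests, blood pressure, pulse, SpO2, ECG, chest X-ray, pulmonary function, arterial blood gas and body weight. Safety set: patients who received at least one dose.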

[8] = Plasma pharmacokinetics in Japanese PAH patients; assay type: in vivo, human
[9] = Plasma pharmacokinetics in Japanese healthy adults, single inhalation; assay type: in vivo, human; conditions: 18 and 36 μg inhaled
[10] = 54 μg inhaled, non-Japanese PAH patients; cited from earlier work
[11] = system: Japanese patients with pulmonary arterial hypertension; conditions: baseline to week 16, study of selexipag in Japan; cited from earlier work
[12] = Week 12, 15 min post-inhalation, n = 17
[13] = Week 12, 30 min post-inhalation, n = 17
[14] = Week 12, post-inhalation best, n = 17
[15] = Week 12, pre-inhalation (trough treprostinil level), n = 17
[16] = Week 12, pre-inhalation, n = 17
[17] = over 52 weeks, n = 17, listed as treprostinil
[18] = human, plasma, inhaled or intranasal, 54 ug

CCCCC[C@H](O)CC[C@@H]1[C@H]2Cc3cccc(OCC(=O)O)c3C[C@H]2C[C@H]1O [inhaled treprostinil, Treprostinil]
Best change from baseline in PVRI at Week 12 ([1]; 13 patients receiving a combination of an ERA and a PDE5 inhibitor/sGC stimulator): −36.7 ± 25.0% | CO [1, 12]: 4.9 ± 1.6 L/min | Cardiac index [1, 12]: 3.0 ± 0.9 L/min/m^2 | PAWP [1, 12]: 9.4 ± 4.2 mmHg | PVR [1, 12]: 4.5 ± 1.8 Wood units | PVRI [1, 12]: 7.4 ± 2.8 Wood units·m^2 | SVR [1, 12]: 17.8 ± 6.5 Wood units | SVRI [1, 12]: 28.8 ± 9.5 Wood units·m^2 | SvO2 [1, 12]: 71.3 ± 5.6% | mPAP [1, 12]: 30.5 ± 10.1 mmHg | mRAP [1, 12]: 4.5 ± 3.1 mmHg | CO [1, 13]: 5.0 ± 1.5 L/min | Cardiac index [1, 13]: 3.0 ± 0.9 L/min/m^2 | PAWP [1, 13]: 8.9 ± 3.9 mmHg | PVR [1, 13]: 4.4 ± 2.0 Wood units | PVRI [1, 13]: 7.3 ± 3.1 Wood units·m^2 | SVR [1, 13]: 17.7 ± 6.2 Wood units | SVRI [1, 13]: 28.7 ± 9.2 Wood units·m^2 | SvO2 [1, 13]: 70.0 ± 5.8% | mPAP [1, 13]: 30.1 ± 10.3 mmHg | mRAP [1, 13]: 4.8 ± 3.3 mmHg | CO [1, 14]: 5.1 ± 1.7 L/min | Cardiac index [1, 14]: 3.1 ± 0.9 L/min/m^2 | PAWP [1, 14]: 8.5 ± 4.0 mmHg | PVR [1, 14]: 4.2 ± 1.9 Wood units | PVRI [1, 14]: 6.9 ± 2.9 Wood units·m^2 | SVR [1, 14]: 17.5 ± 6.4 Wood units | SVRI [1, 14]: 28.4 ± 9.4 Wood units·m^2 | SvO2 [1, 14]: 71.5 ± 5.5% | mPAP [1, 14]: 29.8 ± 9.9 mmHg | mRAP [1, 14]: 4.4 ± 3.0 mmHg | Change from baseline in PVR [1, 15]: −19.6 ± 26.8% | Change from baseline in PVRI [1, 15]: −19.2 ± 26.8% | Change from baseline in mPAP [1, 15]: −4.0 ± 6.1 mmHg | CO [1, 16]: 4.6 ± 1.3 L/min | Cardiac index [1, 16]: 2.8 ± 0.8 L/min/m^2 | PAWP [1, 16]: 8.8 ± 4.1 mmHg | PVR [1, 16]: 5.7 ± 2.2 Wood units | PVRI [1, 16]: 9.3 ± 3.1 Wood units·m^2 | SVR [1, 16]: 19.5 ± 6.2 Wood units | SVRI [1, 16]: 31.7 ± 8.7 Wood units·m^2 | SvO2 [1, 16]: 71.2 ± 5.3% | mPAP [1, 16]: 34.1 ± 9.8 mmHg | mRAP [1, 16]: 5.0 ± 3.5 mmHg | Best change from baseline in PVRI at Week 12 ([1]; one patient who was treatment-naïve): −54.7% | % Change from baseline to Week 12 in CO ([1]; post-inhalation best, n = 17): 18.3 ± 20.0 (8.0 to 28.6) % | % Change from baseline to Week 12 in PAWP ([1]; post-inhalation best, n = 17): 24.2 ± 60.9 (−7.1 to 55.5) % | % Change from baseline to Week 12 in PVR ([1]; post-inhalation best, n = 17): −39.7 ± 25.6 (−52.9 to −26.5) % | % Change from baseline to Week 12 in PVRI (primary endpoint) ([1]; post-inhalation best, n = 17): −39.4 ± 25.5 (−52.6 to −26.3) % | % Change from baseline to Week 12 in SVR ([1]; post-inhalation best, n = 17): −15.3 ± 24.0 (−27.7 to −3.0) % | % Change from baseline to Week 12 in SVRI ([1]; post-inhalation best, n = 17): −14.8 ± 24.4 (−27.4 to −2.3) % | % Change from baseline to Week 12 in SvO2 ([1]; post-inhalation best, n = 17): 2.7 ± 5.8 (−0.3 to 5.7) % | % Change from baseline to Week 12 in cardiac index ([1]; post-inhalation best, n = 17): 17.8 ± 20.3 (7.3 to 28.2) % | % Change from baseline to Week 12 in mPAP ([1]; post-inhalation best, n = 17): −21.7 ± 19.7 (−31.9 to −11.6) % | % Change from baseline to Week 12 in mRAP ([1]; post-inhalation best, n = 17): −0.3 ± 57.0 (−31.9 to 31.2) % | Change from baseline to Week 12 in PVR ([1]; post-inhalation best, n = 17): −2.9 ± 2.0 (−4.0 to −1.9) Wood units | Change from baseline to Week 12 in PVRI ([1]; post-inhalation best, n = 17): −4.7 ± 3.0 (−6.2 to −3.1) Wood units·m^2 | Change from baseline to Week 12 in SVR ([1]; post-inhalation best, n = 17): −3.3 ± 4.4 (−5.6 to −1.1) Wood units | Change from baseline to Week 12 in SVRI ([1]; post-inhalation best, n = 17): −5.3 ± 7.3 (−9.1 to −1.5) Wood units·m^2 | Change from baseline to Week 12 in mPAP ([1]; post-inhalation best, n = 17): −8.3 ± 6.8 (−11.8 to −4.8) mmHg | Best change from baseline in PVRI at Week 12 ([1]; three patients receiving an ERA): −46.0 ± 35.1% | Mean change from baseline in trough 6MWD ([2]; Week 12): +17.8 ± 35.5 m | Change from baseline in Borg Dyspnea Score ([2]; Weeks 6, 12, and 52): No significant changes | WHO functional class improved ([3]; Week 12): four | WHO functional class I ([3]; Week 12 (n = 17)): 1 (5.9) n (%) | WHO functional class II ([3]; Week 12 (n = 17)): 13 (76.5) n (%) | WHO functional class III ([3]; Week 12 (n = 17)): 3 (17.6) n (%) | WHO functional class I ([3]; Week 52 (n = 16)): 2 (12.5) n (%) | WHO functional class II ([3]; Week 52 (n = 16)): 12 (75.0) n (%) | WHO functional class III ([3]; Week 52 (n = 16)): 2 (12.5) n (%) | WHO functional class shift II -> I ([3]; baseline to Week 12 (n = 17)): 1 (5.9) n (%) | WHO functional class shift II -> II ([3]; baseline to Week 12 (n = 17)): 10 (58.8) n (%) | WHO functional class shift III -> II ([3]; baseline to Week 12 (n = 17)): 3 (17.6) n (%) | WHO functional class shift III -> III ([3]; baseline to Week 12 (n = 17)): 3 (17.6) n (%) | WHO functional class shift II -> I ([3]; baseline to Week 52 (n = 16)): 2 (12.5) n (%) | WHO functional class shift II -> II ([3]; baseline to Week 52 (n = 16)): 9 (56.3) n (%) | WHO functional class shift III -> II ([3]; baseline to Week 52 (n = 16)): 3 (18.8) n (%) | WHO functional class shift III -> III ([3]; baseline to Week 52 (n = 16)): 2 (12.5) n (%) | Deterioration of WHO functional class ([3]; throughout the 52 weeks): no patient | Mean change from baseline in NT-proBNP level ([4]; Week 6): -34.6 ± 100.0 pg/mL | Mean change from baseline in NT-proBNP level ([4]; Week 12): -35.5 ± 165.5 pg/mL | Mean change from baseline in NT-proBNP level ([4]; Week 52): -77.1 ± 194.1 pg/mL | Mean change from baseline in MLWHF global score ([5]; Week 12): −6.6 ± 12.1 | Mean change from baseline in MLWHF global score ([5]; Week 52): −5.8 ± 13.4 | Add-on therapy with a PDE5 inhibitor/sGC stimulator ([6]; long-term treatment period, patients who had been receiving an ERA): two patients | Needed additional PAH-specific therapy ([6]; main treatment period (12 weeks)): no patient | Death, transplantation, or hospitalization due to worsening PAH ([6]; throughout the 52 weeks): no patient | AE related to treprostinil: cough ([7]; 52-week period): 47.1% | AE related to treprostinil: headache ([7]; 52-week period): 58.8% | AE related to treprostinil: hot flush ([7]; 52-week period): 23.5% | AE related to treprostinil: throat irritation ([7]; 52-week period): 29.4% | Intensity of AEs ([7]; all AEs, 52-week period): mild‐moderate intensity | Tolerability ([7]; four times daily in Japanese patients with PAH): well tolerated | AE related to treprostinil: Blood pressure decreased ([7]; over 52 weeks, n = 17): 2 (11.8) n (%) | AE related to treprostinil: Diarrhoea ([7]; over 52 weeks, n = 17): 2 (11.8) n (%) | AE related to treprostinil: Dizziness ([7]; over 52 weeks, n = 17): 2 (11.8) n (%) | AE related to treprostinil: Head discomfort ([7]; over 52 weeks, n = 17): 3 (17.6) n (%) | AE related to treprostinil: Hot flush ([7]; over 52 weeks, n = 17): 4 (23.5) n (%) | AE related to treprostinil: Nausea ([7]; over 52 weeks, n = 17): 3 (17.6) n (%) | AE related to treprostinil: Oropharyngeal discomfort ([7]; over 52 weeks, n = 17): 3 (17.6) n (%) | AE related to treprostinil: Oropharyngeal pain ([7]; over 52 weeks, n = 17): 2 (11.8) n (%) | AE related to treprostinil: Pyrexia ([7]; over 52 weeks, n = 17): 2 (11.8) n (%) | AE related to treprostinil: cough ([7]; over 52 weeks, n = 17): 8 (47.1) n (%) | AE related to treprostinil: headache ([7]; over 52 weeks, n = 17): 10 (58.8) n (%) | AE related to treprostinil: throat irritation ([7]; over 52 weeks, n = 17): 5 (29.4) n (%) | Deaths ([7]; over 52 weeks, n = 17): no deaths | Deaths [7, 17]: 0 n (%) | Total patients with at least one AE [7, 17]: 17 n (%) and 17 (100.0) n (%) | Total patients with at least one AE related to treprostinil [7, 17]: 17 n (%) and 17 (100.0) n (%) | MRT [8, 18]: 55.8 ± 10.2 min | Vd/F [8, 18]: 76.7 ± 52.2 L | k el [8, 18]: 0.000272 s⁻¹ | Time detectable in the plasma after inhalation ([8]; nine breaths (54 μg) four times daily): approximately 4 h | Mean C max, Japanese vs non-Japanese healthy adults [9]: 1.2 fold | Geometric mean C max [10]: 1.02 ng/mL

CC(C)N(CCCCOCC(=O)NS(C)(=O)=O)c1cnc(-c2ccccc2)c(-c2ccccc2)n1 [selexipag]
Change from baseline in mPAP [11]: −3.1 mmHg
